Results on three compounds are retold here after ChEMBL document CHEMBL1122018, “Synthesis and orexigenic activity of some 1-methyl-4-piperidylidene-Substituted pyrrolo[2,1-g][3] benzazepine and dibenzocycloheptene derivatives” (1982).

What all share (assay type): functional
Assay [1] concerns Felis catus. As to the kind of experiment: Average food consumed at the dose of 0.016 mg/kg (po) using 10 cats per dose level at 30 min (control day/ test day); 16/91.
In assay [2] the test system is Felis catus. As to the kind of experiment: Average food consumed at the dose of 0.063 mg/kg (po) using 10 cats per dose level at 60 min (control day/ test day); 37/178.
The test system of assay [3] is Felis catus. Briefly: Average food consumed at the dose of 0.25 mg/kg (po) using 10 cats per dose level at 60 min (control day/ test day); 40/208. Summed up:
(§1)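 Cats given test compound suspended in 1% methylcellulose, or 1% methylcellulose placebo, by gavage 30 min before a preweighed test meal. Food was offered in surplus for 3 h, and intake was found by reweighing at 30, 60 and 180 min. Ten cats per dose, each dosed no more than once weekly. Test-day intake was compared with the preceding control day by two-tailed paired t test (p < 0.05); values are mean ± SD.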

Assay [4] concerns Felis catus. As to the kind of experiment: Average food consumed at the dose of 0.50 mg/kg (po) using 10 cats per dose level at 60 min (control day/ test day); 44/217. Particulars: dose 0.5 mg/kg. Summed up:
as §1

Assay [5] has as its system Felis catus. Briefly: Average food consumed at the dose of 0.25 mg/kg (po) using 10 cats per dose level at 180 min (control day/ test day); 46/239.
Assay [6] concerns Felis catus. As to the kind of experiment: Average food consumed at the dose of 0.063 mg/kg (po) using 10 cats per dose level at 30 min (control day/ test day); 28/137.
Assay [7] concerns Felis catus. Briefly: Average food consumed at the dose of 0.50 mg/kg (po) using 10 cats per dose level at 180 min (control day/ test day); 46/243. Particulars: dose 0.5 mg/kg. Summed up: as §1
Assay [8] deals with Felis catus. Briefly: Average food consumed at the dose of 0.25 mg/kg (po) using 10 cats per dose level at 30 min (control day/ test day); 33/172. The gist of the method: as §1
The test system of assay [9] is Felis catus. Briefly: Average food consumed at the dose of 0.016 mg/kg (po) using 10 cats per dose level at 180 min (control day/ test day); 33/182.
In assay [10] the test system is Felis catus. Briefly: Average food consumed at the dose of 0.50 mg/kg (po) using 10 cats per dose level at 30 min (control day/ test day); 51/189. Particulars: dose 0.5 mg/kg. The gist of the method:
as §1

In assay [11] the test system is Felis catus. Briefly: Average food consumed at the dose of 0.016 mg/kg (po) using 10 cats per dose level at 60 min (control day/ test day); 16/119.
In assay [12] the test system is Felis catus. Briefly: Average food consumed at the dose of 0.063 mg/kg (po) using 10 cats per dose level at 180 min (control day/ test day); 62/219.
Assay [13] relates to Felis catus. As to the kind of experiment: Average food consumed at the dose of 0.016 mg/kg (po) using 10 cats per dose level at 30 min (control day/ test day); 35/118.
Assay [14] concerns Felis catus. Briefly: Average food consumed at the dose of 0.25 mg/kg (po) using 10 cats per dose level at 180 min (control day/ test day); 45/231.
In assay [15] the test system is Felis catus. As to the kind of experiment: Average food consumed at the dose of 0.50 mg/kg (po) using 10 cats per dose level at 30 min (control day/ test day); 47/190. The settings on record: dose 0.5 mg/kg. The gist of the method: as §1
Assay [16] has as its system Felis catus. Briefly: Average food consumed at the dose of 0.50 mg/kg (po) using 10 cats per dose level at 180 min (control day/ test day); 50/256. The settings on record: dose 0.5 mg/kg. Summed up:
as §1

Assay [17] relates to Felis catus. Briefly: Average food consumed at the dose of 0.25 mg/kg (po) using 10 cats per dose level at 30 min (control day/ test day); 34/165. Summed up:
as §1

Assay [18] concerns Felis catus. As to the kind of experiment: Average food consumed at the dose of 0.063 mg/kg (po) using 10 cats per dose level at 180 min (control day/ test day); 59/195.
In assay [19] the test system is Felis catus. Briefly: Average food consumed at the dose of 0.016 mg/kg (po) using 10 cats per dose level at 60 min (control day/ test day); 41/160.
Assay [20] relates to Felis catus. As to the kind of experiment: Average food consumed at the dose of 0.50 mg/kg (po) using 10 cats per dose level at 60 min (control day/ test day); 50/221. Particulars: dose 0.5 mg/kg. Summed up: as §1
The test system of assay [21] is Felis catus. As to the kind of experiment: Average food consumed at the dose of 0.25 mg/kg (po) using 10 cats per dose level at 60 min (control day/ test day); 35/200. Summed up: as §1
Assay [22] deals with Felis catus. Briefly: Average food consumed at the dose of 0.063 mg/kg (po) using 10 cats per dose level at 30 min (control day/ test day); 14/112.
Assay [23] concerns Felis catus. As to the kind of experiment: Average food consumed at the dose of 0.063 mg/kg (po) using 10 cats per dose level at 60 min (control day/ test day); 28/130.
Assay [24] relates to Felis catus. As to the kind of experiment: Average food consumed at the dose of 0.016 mg/kg (po) using 10 cats per dose level at 180 min (control day/ test day); 46/193.
Assay [25] concerns Felis catus. As to the kind of experiment: Average food consumed at the dose of 0.25 mg/kg (po) using 10 cats per dose level at 30 min (control day/ test day); 37/98. The gist of the method: as §1
The test system of assay [26] is Felis catus. Briefly: Average food consumed at the dose of 0.25 mg/kg (po) using 10 cats per dose level at 60 min (control day/ test day); 46/128. The gist of the method:
as §1

Assay [27] concerns Felis catus. As to the kind of experiment: Average food consumed at the dose of 0.031 mg/kg (po) using 10 cats per dose level at 60 min (control day/ test day); 25/105.
Assay [28] deals with Felis catus. Briefly: Average food consumed at the dose of 0.031 mg/kg (po) using 10 cats per dose level at 180 min (control day/ test day); 52/182.
Assay [29] has as its system Felis catus. As to the kind of experiment: Average food consumed at the dose of 0.031 mg/kg (po) using 10 cats per dose level at 180 min (control day/ test day); 34/172.
Assay [30] relates to Felis catus. Briefly: Average food consumed at the dose of 0.25 mg/kg (po) using 10 cats per dose level at 180 min (control day/ test day); 40/210.
Assay [31] deals with Felis catus. As to the kind of experiment: Average food consumed at the dose of 0.50 mg/kg (po) using 10 cats per dose level at 30 min (control day/ test day); 24/93. Particulars: dose 0.5 mg/kg. Summed up: as §1
For assay [32], the system named is Felis catus. Briefly: Average food consumed at the dose of 0.031 mg/kg (po) using 10 cats per dose level at 60 min (control day/ test day); 9/113.
Assay [33] concerns Felis catus. Briefly: Average food consumed at the dose of 0.50 mg/kg (po) using 10 cats per dose level at 60 min (control day/ test day); 23/129. Particulars: dose 0.5 mg/kg. The gist of the method: as §1
Assay [34] relates to Felis catus. Briefly: Average food consumed at the dose of 0.031 mg/kg (po) using 10 cats per dose level at 30 min (control day/ test day); 25/67.
The subject of assay [35] is Felis catus. As to the kind of experiment: Average food consumed at the dose of 0.031 mg/kg (po) using 10 cats per dose level at 30 min (control day/ test day); 18/88.
Assay [36] has as its system Felis catus. As to the kind of experiment: Average food consumed at the dose of 0.50 mg/kg (po) using 10 cats per dose level at 180 min (control day/ test day); 35/194. The settings on record: dose 0.5 mg/kg. Summed up:
as §1

Each structure is given as a SMILES string.

`CN1CCC(=C2c3ccccc3C=Cn3cccc32)CC1.O=C(O)C(=O)O`: the Average consumed turned out to be 43 g with Felis catus [1]; 100 g in the assay on Felis catus [2]; 134 g with Felis catus [3]; 148 g with Felis catus [4]; 183 g in the assay with Felis catus [5]; 66 g in the assay with Felis catus [6]. The Average consumed worked out at 193 g in the assay on Felis catus [7]; 113 g in the assay with Felis catus [8]; 126 g in the assay with Felis catus [9]; 133 g with Felis catus [10]; 69 g in the assay on Felis catus [11]; 166 g in the assay on Felis catus [12].

Turning to `CN1CCC(=C2c3ccccc3C=Cc3ccccc32)CC1` [CYPROHEPTADINE], the Average consumed in the assay on Felis catus [13] is on record as 75 g; in the assay with Felis catus [14], 179 g; in the assay on Felis catus [15], 135 g; in the assay with Felis catus [16] it was 194 g; in the assay with Felis catus [17], 109 g; in the assay on Felis catus [18], 134 g. Moreover, the Average consumed worked out at 108 g in the assay with Felis catus [19]; 157 g in the assay on Felis catus [20]; 129 g in the assay on Felis catus [21]; 56 g with Felis catus [22]; 80 g in the assay with Felis catus [23]; 157 g with Felis catus [24].

Consider `CN1CCC(=C2c3cc(C(=O)O)ccc3C=Cn3cccc32)CC1.Cl`, for which the Average consumed with Felis catus [25] is reported as 73 g; in the assay with Felis catus [26], 112 g; in the assay with Felis catus [27] it was 84 g; with Felis catus [28], 184 g; in the assay with Felis catus [29], 145 g; in the assay on Felis catus [30], 176 g. For the same compound, the Average consumed was 78 g in the assay with Felis catus [31]; 98 g in the assay with Felis catus [32]; 114 g with Felis catus [33]; 55 g in the assay on Felis catus [34]; 65 g with Felis catus [35]; 170 g in the assay on Felis catus [36].
